Screening results (PubChem BioAssay)
SIRT5 block = SIRT5 desuccinylase inhibitors, primary screen, biochemical, fluorescence imaging, single point, set 5; NAD-dependent protein deacylase sirtuin-5, mitochondrial (Homo sapiens), Q9NXA8; Purified SirT5, succinyl-peptide AMC, trypsin-coupled fluorescence; inhibition, % at 15 µM; 330,000 compounds, 1.1% hits; AID 652115, 2013; in the data active = inhibition above about 15%
E-sel inducer = E-selectin induction in HUVECs, primary screen, imaging, HUVEC, immunofluorescence imaging, single point; normalized: neutral wells 0, TNF-alpha wells 100; 260,000 compounds, 0.37% hits; activation, % at 7.58 µM; P16581;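 active = mean E-selectin-positive cell signal at least 10% of the positive control, reached in at least 60% of replicates, without over 20% cell loss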
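Assay system: HUVEC, human umbilical vein endothelial cells / Amount: 3,000 HUVEC/well / Controls: TNF-alpha positive control, DMSO neutral control / Compound dosing: single concentration / Medium: EGM-2 over gelatin coat / Evaluation: percent E-selectin-positive cells / Signal: immunofluorescence imaging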
ERAP1 inh = human ERAP1 aminopeptidase inhibitors, primary screen, biochemical, single point, plate reader; recombinant ERAP1, Leu-AMC fluorescence, 60 min; 340,000 compounds, 0.15% hits; inhibition, % at 10.7 µM; AID 652197, 2013;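 active = mean replicate inhibition of at least 30%, or all replicates individually reaching that 30% level; inactive = mean below 30% and not every replicate reaching it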;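 note: 0% = neutral control wells and 100% = L-leucinethiol positive control wells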
rRNA inh HTS = reduced GFP signal of wild-type E. coli, primary screen, bacterial rRNA inhibitor project, GFP/RFP fluorescence, OD600, single point. 350,000 compounds, 1.6% hits. GFP signal change (wild-type ribosome), % (test concentration not listed). AID 720706, 2013. E. coli WT GFP vs humanized-ribosome RFP mutants, 24 h; hits give low values; DMSO median 0, no signal -100;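 active = significant combined selectivity score with lowered wild-type GFP, culture density cut under 30%, mutant RFP and density less affected; inactive = any of these conditions unmet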
S100A4 MyoIIA = inhibitors of S100A4-myosin IIA peptide binding, primary screen, biochemical, fluorescence polarization, TAMRA-MyoIIA peptide | inhibition, % at 10.7 µM | Protein S100-A4 (Homo sapiens), P26447 | 360,000 compounds, 0.14% hits;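 active = mean inhibition of at least 70% across replicates, with every replicate also reaching that level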
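Material: S100A4 monomer (human). Medium: Calcium-containing HEPES buffer, pH 7.2. Probe or stimulus: labelled myosin peptide probe, 5 nM. Compound dosing: one concentration per compound. Timing: polarization read 5 min after assay mix addition, stable 5–60 min. Benchmarks: DMSO as neutral control, TFP as positive control.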
MLL AF4-AF9 inh = inhibitors of AF4 peptide binding to AF9, primary screen, biochemical, AlphaScreen, biotin-AF4 peptide, FLAG-AF9, single point; Protein AF-9 (Homo sapiens), P42568; inhibition, % at 10 µM; 350,000 compounds, 0.47% hits; AID 651704, 2012;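 active = every replicate reaching a set inhibition limit, whatever the replicate mean, cut at about 25% in these data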;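 note: 0% = plate neutral control median and 100% = total signal loss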
Target sequence (P42568 whole entry, looked up): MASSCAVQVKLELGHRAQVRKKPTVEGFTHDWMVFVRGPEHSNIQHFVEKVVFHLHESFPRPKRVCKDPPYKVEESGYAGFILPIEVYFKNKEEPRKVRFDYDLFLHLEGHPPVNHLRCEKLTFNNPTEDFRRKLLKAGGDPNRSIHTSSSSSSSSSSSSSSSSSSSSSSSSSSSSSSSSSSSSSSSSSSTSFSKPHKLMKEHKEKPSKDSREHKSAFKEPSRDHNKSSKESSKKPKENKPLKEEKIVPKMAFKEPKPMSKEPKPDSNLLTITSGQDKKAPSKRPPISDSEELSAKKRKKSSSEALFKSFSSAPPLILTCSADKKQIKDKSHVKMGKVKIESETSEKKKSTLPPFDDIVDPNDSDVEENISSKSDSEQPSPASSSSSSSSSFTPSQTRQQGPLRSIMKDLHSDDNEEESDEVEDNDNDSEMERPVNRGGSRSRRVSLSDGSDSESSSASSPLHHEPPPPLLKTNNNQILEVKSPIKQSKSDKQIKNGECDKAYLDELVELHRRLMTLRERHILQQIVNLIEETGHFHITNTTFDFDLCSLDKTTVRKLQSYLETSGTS
* marks the source's active call; other numbers are inactive results; x = no result given. Shown are actives, neighbours in structure and some others; about 3.4% of the full set was active somewhere.

SMILES	SIRT5 block	E-sel inducer	ERAP1 inh	rRNA inh HTS	S100A4 MyoIIA	MLL AF4-AF9 inh
C[C@@H]1CN([C@@H](C)CO)C(=O)c2cc(NC(=O)Nc3ccc(F)cc3)ccc2O[C@@H](C)CCCCO[C@@H]1CN(C)C	x	1	x	1	x	x
CN(C)C(=O)C[C@H]1C=C[C@@H](NC(=O)NC2CCCC2)[C@@H](CO)O1	0	2	-1	3	-5	-1
CCC(=O)N1[C@@H]2c3ccc(/C=C/c4ccccc4)c(=O)n3C[C@H]1[C@H](CO)[C@H]2C(=O)N(C)C	-137	0	38*	0	-5	-1
COCCCNc1nc2cc(OC)c(OC)cc2c2nc(-c3ccccc3)nn12	21*	0	-1	1	-3	-3
COC(=O)[C@H]1[C@H](CO)[C@H]2Cn3c(ccc(-c4ccncc4)c3=O)[C@H]2N1Cc1ccccc1F	-3	0	30*	-1	8	-2
O=C1CC2(CCCCC2)Oc2ccc(F)cc21	x	0	x	x	x	x
COCC(=O)Nc1ccc2c(c1)C(=O)N(C)C[C@H](OC)[C@H](C)CN(Cc1cc(F)ccc1F)[C@H](C)CO2	12	0	-3	1	-10	4
Cn1nccc1C(=O)Nc1ccc2c(c1)OCCO2	1	x	-1	15	-1	2
CO[C@H]1CN(C)C(=O)c2ccc(NC(C)=O)cc2OC[C@H](C)N(Cc2nccs2)C[C@@H]1C	18*	0	1	1	-11	-3
CC(C)NC(=O)Nc1cccc2c1O[C@H](CN(C)Cc1ccc(C(F)(F)F)cc1)[C@@H](C)CN([C@@H](C)CO)C2=O	3	-17	1	-2	-13	2
CC1=CN2C(=N)/C(=C/c3ccc([N+](=O)[O-])o3)C(=O)N=C2S1	21*	1	4	6	-17	4
CCOC(=O)C1CCN(c2ncnc3c2nnn3Cc2ccccc2Cl)CC1	-3	-3	1	-20*	2	1
O=C(CCN1C(=O)/C(=C\c2ccccc2Cl)SC1=S)Nc1cccnc1	-3	-1	-1	-1	-9	1
Fc1ccc(Nc2nc(-c3ccncc3)cs2)cc1	1	0	2	-4	-3	-16
CCC(=O)Nc1ccc2c(c1)C(=O)N(C)[C@H]1CC[C@H](CC(=O)Nc3cccc(OC)c3)O[C@@H]1CO2	-7	0	0	-1	15	-2
CO[C@@H]1CN(C)C(=O)c2ccc(NC(=O)C3CCOCC3)cc2OC[C@H](C)NC[C@H]1C	-3	0	-1	1	1	0
Cc1ccc([C@@H]2CC=C(C(=O)O)[C@H](c3ccc(C(C)(C)C)cc3)N2S(=O)(=O)c2ccc(C)cc2)cc1	7	0	1	1	6	-2
CN(CCc1ccccc1)C(=O)c1ccc(NC(=O)Cc2ccc(NC(=O)C3CCN(C(=O)C4CCC4)CC3)cc2)cc1	0	2	-1	-6	-2	28*
CCN(CC)CCOC(c1ccccc1)c1ccc(C)cc1 (centres undefined)	-3	x	0	0	1	1
CC(C)NC(=O)N(C)C[C@@H]1Oc2ccc(NC(=O)CCCN(C)C)cc2C(=O)N([C@@H](C)CO)C[C@H]1C	3	242*	-4	2	8	-2
C[C@@H]1CN([C@@H](C)CO)C(=O)c2cc(-c3cccc(F)c3)cnc2O[C@@H]1CN(C)Cc1ccncc1	21*	x	-2	x	3	-1
CCCCc1c(O)nc(SCC(=O)c2ccccc2)n(-c2ccccc2C)c1=O	0	0	4	-32*	-1	-6
Cc1ccc(S(=O)(=O)N(C)CC(=O)NCCCc2ccccc2)cc1	1	x	1	-24*	-3	-1
COc1ccc(NC(=S)Nc2ncccc2C)cc1OC	-6	x	-10	-11	-1	2
CC12CCC3C(CCC4CC(O)CCC43C)C1CC(O)C2 (centres undefined)	1	1	-1	-28*	-1	-6
SMILES	SIRT5 block	E-sel inducer	ERAP1 inh	rRNA inh HTS	S100A4 MyoIIA	MLL AF4-AF9 inh
COc1ccc(/C=C2\C(=O)NCC(=O)N2C)cc1	-1	x	86*	16	-6	3
COc1ccc(-c2nnn(CC(=O)N3CCN(c4ccccc4OC)CC3)n2)cc1OC	0	2	-1	-17*	-2	-6
Cc1ccc(NS(=O)(=O)c2ccc(-c3csc(C)n3)s2)c(C)c1	2	0	2	-38*	5	1
COc1cc2ccccc2cc1C(=O)N(CCN(C)C)c1nc2c(C)cccc2s1	0	x	-2	2	0	15
O=C(Nc1ccc2c(c1)OCCO2)c1cccnc1Oc1ccccc1	0	0	-2	-14	-3	-3
O=C(Cc1ccccc1)N1CC[C@@H]2[C@H]1c1cc(Br)ccc1N[C@@H]2CO	0	-1	-2	-4	7	2
CC1C[N+](=C2C=C(N3CCOCC3)CC(C)(C)C2)CC(C)O1 (centres undefined)	3	0	55*	11	2	-21
CC1=NOC(=O)/C1=C\c1ccc(-c2ccc(Br)cc2C(=O)O)o1	14	x	38*	19	1	-3
CSc1ccccc1NC(=O)CN(C)CC(=O)c1c(C)[nH]c2ccccc12	-1	x	1	-21*	0	3
Cc1ccc(NC(=O)/C=C/c2ccc3c(c2)OCO3)cc1S(=O)(=O)N1CCOCC1	-4	1	0	-20*	-6	4
C[C@H]1CN([C@@H](C)CO)C(=O)c2cc(NC(=O)C3CCCCC3)ccc2O[C@@H]1CN(C)CC1CC1	22*	0	4	4	19	1
COc1ccccc1-c1cnc2c(c1)C(=O)N([C@@H](C)CO)C[C@@H](C)[C@@H](CN(C)C(=O)c1ccccc1)O2	x	0	x	-3	x	x
COc1ccc2c3c(n(C)c2c1)[C@H](CO)N(Cc1ccncc1)CC31CN(C(=O)C2CCC2)C1	0	0	-1	-3	-3	2
C[C@@H]1CN(C)C(=O)c2cccc(N(C)C)c2O[C@@H]1CN(C)C	x	x	x	2	x	x
COCCNC(=O)[C@H]1[C@H](CO)[C@H]2Cn3c(ccc(C4=CCCCC4)c3=O)[C@@H]1N2C(=O)C1CCCC1	-22	1	-7	-1	-12	-8
O=C(N/N=C/c1ccco1)c1cc([N+](=O)[O-])cc([N+](=O)[O-])c1	1	x	6	12	-1	1
CC(=O)Nc1cccc(Oc2ccc([N+](=O)[O-])cc2Cl)c1	-5	x	18	0	-3	1
